How the values were obtained:
[1] = target: Histone deacetylase 1 (Homo sapiens, UniProt Q13547); test: Inhibition of human HDAC1 in presence of dithiothreitol by HDAC fluorescent assay
[2] = target: Histone deacetylase 2 (Homo sapiens, UniProt Q92769); test: Inhibition of HDAC2 in human HeLa cell nuclear extracts in presence of dithiothreitol by HDAC fluorescent assay
[3] = system: MCF7; test: Antiproliferative activity against human MCF7 cells after 48 hrs by MTT assay; type: functional, cell-based; conditions: MCF7, 48 h
In short: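 MCF-7 cells were grown in DMEM with 10% fetal bovine serum at 37 °C under 5% CO₂, then plated and incubated overnight. Compounds were added as 10-fold serial dilutions. MTT (0.5 mg/mL in serum-free medium) was added for 4 h, formazan was dissolved in DMSO, and absorbance was read at 570 nm. IC₅₀ was determined in triplicate, with at least three repeat experiments.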

Chain of Histone deacetylase 1 (Q13547 whole entry): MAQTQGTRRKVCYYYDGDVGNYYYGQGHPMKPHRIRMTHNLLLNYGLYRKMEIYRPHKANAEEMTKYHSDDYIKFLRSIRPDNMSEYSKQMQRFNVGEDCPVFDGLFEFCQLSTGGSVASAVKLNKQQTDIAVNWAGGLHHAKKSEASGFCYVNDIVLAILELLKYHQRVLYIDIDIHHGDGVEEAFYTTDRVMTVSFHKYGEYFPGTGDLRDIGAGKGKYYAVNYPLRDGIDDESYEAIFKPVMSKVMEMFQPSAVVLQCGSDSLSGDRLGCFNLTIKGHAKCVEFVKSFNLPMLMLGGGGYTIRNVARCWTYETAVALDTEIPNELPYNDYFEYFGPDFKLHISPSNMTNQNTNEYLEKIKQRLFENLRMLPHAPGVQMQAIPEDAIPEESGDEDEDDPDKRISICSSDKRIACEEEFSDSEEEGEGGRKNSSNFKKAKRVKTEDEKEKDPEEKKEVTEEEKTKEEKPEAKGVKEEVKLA
Chain of Histone deacetylase 2 (Q92769 whole entry): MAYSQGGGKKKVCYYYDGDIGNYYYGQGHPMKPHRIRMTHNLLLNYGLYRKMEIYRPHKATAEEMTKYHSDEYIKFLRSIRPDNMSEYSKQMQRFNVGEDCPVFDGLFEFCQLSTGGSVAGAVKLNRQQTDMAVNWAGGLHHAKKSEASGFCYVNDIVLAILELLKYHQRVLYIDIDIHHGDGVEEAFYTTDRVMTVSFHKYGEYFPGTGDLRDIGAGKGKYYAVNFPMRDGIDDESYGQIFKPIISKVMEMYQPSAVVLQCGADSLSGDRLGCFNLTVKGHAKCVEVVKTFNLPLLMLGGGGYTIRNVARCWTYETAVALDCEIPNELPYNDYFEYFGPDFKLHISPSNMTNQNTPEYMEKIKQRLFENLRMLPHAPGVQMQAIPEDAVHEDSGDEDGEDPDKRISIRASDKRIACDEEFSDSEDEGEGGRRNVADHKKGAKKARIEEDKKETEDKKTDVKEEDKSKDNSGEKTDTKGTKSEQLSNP

Row | IC50 [1] [nM] | IC50 [2] [nM] | IC50 [3] [nM] | SMILES
1 | 64.1 | 40.7 | 15600 | O=C(N[C@@H](CCCCCCSSc1ccccn1)C(=O)OCc1ccc(-c2ccccc2)cc1)OCc1ccccc1
2 | 65.2 | 38.2 | 15300 | O=C(N[C@@H](CCCCCCSSc1ccccn1)C(=O)Nc1cccc2ccccc12)OCc1ccccc1
3 | 66.9 | 44.1 | 19600 | O=C(N[C@@H](CCCCCCSSc1ccccn1)C(=O)NC1CCCCC1)OCc1ccccc1
4 | 5.1 | 3.9 | 3200 | O=C(N[C@@H](CCCCCCSSc1ccccn1)C(=O)Nc1nc(-c2ccccc2)cs1)OCc1ccccc1
5 | 71.2 | 45.2 | 20800 | O=C(N[C@@H](CCCCCCSSc1ccccn1)C(=O)Nc1ccccc1-c1ccccc1)OCc1ccccc1
6 | 70.9 | 46.6 | 18100 | O=C(N[C@@H](CCCCCCSSc1ccccn1)C(=O)Nc1ccc(-c2ccccc2)cc1)OCc1ccccc1
7 | 68.2 | 48.1 | 17200 | O=C(N[C@@H](CCCCCCSSc1ccccn1)C(=O)NC1c2ccccc2-c2ccccc21)OCc1ccccc1
8 | 7.6 | 5.2 | 3500 | O=C(N[C@@H](CCCCCCSSc1ccccn1)C(=O)OCC1c2ccccc2-c2ccccc21)OCc1ccccc1
9 | 64.4 | 45.5 | 16900 | O=C(N[C@@H](CCCCCCSSc1ccccn1)C(=O)OCc1ccc([N+](=O)[O-])cc1)OCc1ccccc1
10 | 66.7 | 48.5 | 15200 | O=C(N[C@@H](CCCCCCSSc1ccccn1)C(=O)OCc1cccc([N+](=O)[O-])c1)OCc1ccccc1
11 | 65.2 | 40.3 | 14800 | O=C(N[C@@H](CCCCCCSSc1ccccn1)C(=O)OCc1ccc2ccccc2c1)OCc1ccccc1
12 | 64.7 | 39.6 | 15300 | O=C(N[C@@H](CCCCCCSSc1ccccn1)C(=O)OCc1cccc2ccccc12)OCc1ccccc1
13 | 59.2 | 43.6 | 14000 | O=C(N[C@@H](CCCCCCSSc1ccccn1)C(=O)OCc1c2ccccc2cc2ccccc12)OCc1ccccc1
14 |  |  | 1700 | CC(/C=C/C(=O)NO)=C\[C@@H](C)C(=O)c1ccc(N(C)C)cc1 [TRICHOSTATIN]

From ChEMBL document CHEMBL2021837, “A novel series of l-2-benzyloxycarbonylamino-8-(2-pyridyl)-disulfidyloctanoic acid derivatives as histone deacetylase inhibitors: design, synthesis and molecular modeling study” (Eur J Med Chem, 2012)
